Measured values reported in PubChem BioAssay.
Inconclusive results are not listed.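 Rule for the calls, unless noted: active = viability at or below 27.92% in each of two runs, the all-compound median minus 4 SD; inconclusive = no clear call, values can overlap the other calls; inactive = the rest.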

What was measured:
[1] = OD615 S. cerevisiae growth inhibition, permissive medium, pilot counter-assay, permissive growth control for S. cerevisiae lifespan shortening project (AID 705;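 active = growth inhibition above 25% in both replicates, a cutoff set 3 SD above the mean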); details: OD615, 24 h, at 10 µM, stronger effect = higher value
Method in brief: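 Timing: 24 h exposure, 30 °C / Material: Saccharomyces cerevisiae strain carrying genetically modified DeaD replicative-lifespan system / Signal: OD at 615 nm / Compound: 10 µM single dose, 0.25% DMSO / Medium: SC raffinose/galactose permissive medium / Evaluation: reduction in yeast growth (OD615)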

[2] = Restrictive medium S. cerevisiae growth inhibition, OD615, pilot screen of yeast lifespan reduction project, restrictive growth control (AID 706;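 active = growth inhibition above a set limit, 3 SD over mean compound inhibition, in both replicates, cut at about 43% in these data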;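 note: modified DeaD lifespan yeast strain shifted to restrictive glucose medium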); details: OD615, 48 h, at 10 µM, stronger effect = higher value
Method in brief: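 System: Engineered S. cerevisiae DeaD strain | Detection: OD615 | Buffer or medium: CSMM-D glucose medium | Doses: 10 µM compound, 0.25% DMSO | Timing: 4 h pre-growth plus 48 h compound exposure, 30 °C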

[3] = viability gain of MRP-1-high H69AR cells under doxorubicin, pilot screen, MRP-1 activator project, CellTiter-Glo, duplicate (AID 807;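 active = viability increase at or above a cutoff of the median across tested compounds plus 3 SD, cut at about 8.5% in these data, passing the limit was not always enough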;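 note: compound pretreatment 18-22 h then 72 h combined with doxorubicin; 0% = doxorubicin alone and 100% = vehicle without doxorubicin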); details: H69AR viability with doxorubicin, CellTiter-Glo luminescence; at 10 µM; stronger effect = higher value
[4] = growth suppression of beta-catenin knockout HCT116, pilot screen, human colon tumor cells (AID 823;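 active = cell viability at or below a set limit in both duplicate runs, the limit being the all-compound median minus 4 SD, cut at about 23% in these data, passing the limit was not always enough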;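 note: 0% = wells killed by 20 µM Hyamine and 100% = untreated DMSO cell wells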); details: CellTiter-Glo, 60 h, at 10 µM, stronger effect = lower value
[5] = growth suppression of PTEN-deleted HCT116, pilot screen, cell-based, HCT116 clonal line, CellTiter-Glo (AID 824); details: 60 h, at 10 µM, stronger effect = lower value;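 note: 0% = 20 µM Hyamine control and 100% = vehicle cell control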
[6] = inhibitors of the yeast RAM network, pilot screen, dse1pr::URA3 reporter, 5-FOA selection (AID 869;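 active = inhibition over a set limit, the all-compound mean plus 3 SD, in both replicate runs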;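 note: 0% = DMSO wells with no growth and 100% = 10 µM 1-NA-PP1 with full growth; RAM network block rescues cells from 5-FOA so hits raise OD615 growth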); details: S. cerevisiae dse1pr::URA3 5-FOA growth, OD615, 2 d; at 10 µM; stronger effect = higher value; strain carries analog-sensitive mutant Cbk1 kinase
[7] = RAM signaling pathway blockade in yeast – S. cerevisiae, Pdr1DBD-CYC8 efflux-inhibited sensitized strain, primary screen (AID 1298;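 active = RAM network inhibition above 8.4% in each of two replicates, 3 SD over the compound average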;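 note: 0% = DMSO untreated cells without growth and 100% = 10 µM 1-NA-PP1 full growth; higher means more yeast growth rescued from 5-FOA killing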); details: S. cerevisiae cbk1-as DSE1-URA3 strain, 5-FOA growth OD615, 2 d; at 50 µM; stronger effect = higher value

Cc1cc(NCc2ccccc2)nc(-c2ccccc2O)n1
inactive: growth inhibition [1] -1.8% | growth inhibition [2] -4.48% | viability increase [3] -1.24% | viability [4] 69.5% | viability [5] 70% | inhibition [6] 0.345% | RAM network inhibition [7] 0.61%

Cc1ccccc1Cn1c(CN2CCN(C(=O)c3ccco3)CC2)nc2c1c(=O)n(C)c(=O)n2C
inactive: growth inhibition [1] 1.26% | growth inhibition [2] -4.52% | viability increase [3] -4.75% | viability [4] 94.1% | viability [5] 95.7% | inhibition [6] 0.335% | RAM network inhibition [7] 1.2%

COc1ccc(C2NC(=O)NC(C)=C2C(=O)Nc2cccc(C)c2C)cc1 (stereo not drawn)
inactive: growth inhibition [1] -6.41% | growth inhibition [2] 1.47% | viability increase [3] -1.09% | viability [4] 101% | viability [5] 103% | inhibition [6] 0.77% | RAM network inhibition [7] 1.64%

COc1ccc(-c2c(C)oc3c(CN4CCCCC4C)c(O)ccc3c2=O)cc1OC (stereo not drawn)
inactive: growth inhibition [1] -13.7% | growth inhibition [2] -7.48% | viability increase [3] -9.18% | viability [4] 103% | viability [5] 97.5% | inhibition [6] 1.71% | RAM network inhibition [7] 4.01%

Nc1cc(C(F)(F)F)ccc1C(=O)O
inactive: growth inhibition [1] 9.88% | growth inhibition [2] 9.9% | viability increase [3] -1.66% | viability [4] 97.3% | viability [5] 95.3% | inhibition [6] 0.43% | RAM network inhibition [7] 0.63%

Cc1ccc2oc(=O)n(CCOc3ccccc3Cl)c2c1
inactive: growth inhibition [1] 2.37% | growth inhibition [2] 0.755% | viability increase [3] 2.94% | viability [4] 88.5% | viability [5] 83.9% | inhibition [6] 0.955% | RAM network inhibition [7] 2.66%

COc1ccc(NC(=O)C2CCCN(S(=O)(=O)c3cccnc3)C2)c(OC)c1 (stereo not drawn)
inactive: growth inhibition [1] -9.3% | growth inhibition [2] -2.6% | viability increase [3] 1.08% | viability [4] 104% | viability [5] 97.1% | inhibition [6] 1.57% | RAM network inhibition [7] -0.22%

CCn1c(C(C)NC(=O)c2cccs2)nc2ccccc21 (stereo not drawn)
inactive: growth inhibition [1] -1.68% | growth inhibition [2] -9.03% | viability increase [3] -1.68% | viability [4] 103% | viability [5] 91.9% | inhibition [6] 1.33% | RAM network inhibition [7] 6.3%

CCc1nccn1S(=O)(=O)c1ccc(OC)c(OC)c1
inactive: growth inhibition [1] -17.4% | growth inhibition [2] -10% | viability increase [3] -0.29% | viability [4] 100% | viability [5] 93.3% | inhibition [6] 1.67% | RAM network inhibition [7] 0.47%

COc1ccc(C(=O)c2coc3ccc(O)c(CN4CCOCC4)c23)cc1
inactive: growth inhibition [1] -5.46% | growth inhibition [2] -12% | viability increase [3] -4.42% | viability [4] 77.2% | viability [5] 80.3% | inhibition [6] 1.79% | RAM network inhibition [7] -1.13%

CCSCCOC(=O)C1=C(C)NC(=O)NC1c1ccccc1 (stereo not drawn)
inactive: growth inhibition [1] -4.77% | growth inhibition [2] -1.22% | viability increase [3] 0.68% | viability [4] 105% | viability [5] 98.1% | inhibition [6] 1.47% | RAM network inhibition [7] 0.3%

COCCCN(C(=O)Cn1ncc2c(=O)oc3ccc(C)cc3c21)C(C)c1ccncc1 (stereo not drawn)
inactive: growth inhibition [1] -16% | growth inhibition [2] -27.4% | viability increase [3] -1.85% | viability [4] 103% | viability [5] 98.3% | inhibition [6] 1.15% | RAM network inhibition [7] 0.85%

COC(=O)c1ccc(Nc2cc(C)nc3nc(C)nn23)cc1
inactive: growth inhibition [1] -10.5% | growth inhibition [2] -4.57% | viability increase [3] -2.65% | viability [4] 97.3% | viability [5] 94.6% | inhibition [6] 1.67% | RAM network inhibition [7] 0.77%

Cc1oc(-c2cccs2)nc1CS(=O)CC(=O)NCCc1ccccc1 (stereo not drawn)
inactive: growth inhibition [1] 0.14% | growth inhibition [2] 34.7% | viability increase [3] -0.31% | viability [4] 86.1% | viability [5] 97.5% | inhibition [6] 2.6% | RAM network inhibition [7] 7.8%

Nc1nonc1-n1nncc1-c1ccccc1
inactive: growth inhibition [1] -8.35% | growth inhibition [2] -13.6% | viability increase [3] -1.04% | viability [4] 92.4% | viability [5] 96.7% | inhibition [6] 1.67% | RAM network inhibition [7] 1.25%

CN(C)c1cc(-c2ccccc2)nc(N)n1
inactive: growth inhibition [1] -13.3% | growth inhibition [2] -15.5% | viability increase [3] -6.2% | viability [4] 64.2% | viability [5] 55.8% | inhibition [6] 2.73% | RAM network inhibition [7] 0.09%

O=S(=O)(NCc1ccc2c(c1)OCO2)c1cnc[nH]1
inactive: growth inhibition [1] -5.07% | growth inhibition [2] 0.305% | viability increase [3] 1.17% | viability [4] 107% | viability [5] 106% | inhibition [6] 0.885% | RAM network inhibition [7] 0.72%

CC(=O)NCC(=O)N(c1ccccc1)C1(C(=O)NC2CCCCC2)CCCCC1
inactive: growth inhibition [1] -3.84% | growth inhibition [2] 6.72% | viability increase [3] -2.01% | viability [4] 103% | viability [5] 98.3% | inhibition [6] 0.165% | RAM network inhibition [7] -0.7%

Cc1nccc2[nH]c(=O)c(C(=O)NC3CCN(Cc4ccccc4)CC3)cc12
inactive: growth inhibition [1] -0.105% | growth inhibition [2] -8.34% | viability increase [3] -3.81% | viability [4] 104% | viability [5] 93.9% | inhibition [6] 1.82% | RAM network inhibition [7] 7.9%

CC1(C)C(c2ccc(Cl)cc2)=[N+]([O-])C2(CCCC/C2=N\O)N1O (stereo not drawn)
inactive: growth inhibition [1] -15.4% | growth inhibition [2] -4.64% | viability increase [3] 1.21% | viability [4] 96.5% | viability [5] 94.2% | inhibition [6] 0.555% | RAM network inhibition [7] 6.93%

CCn1c(SCC(=O)Nc2nnc(C)s2)nc2c(c1=O)SC(C)C2 (stereo not drawn)
inactive: growth inhibition [1] -0.875% | growth inhibition [2] -16.4% | viability increase [3] 1.14% | viability [4] 103% | viability [5] 96.6% | inhibition [6] 2.4% | RAM network inhibition [7] 2.04%

CCN1CCN(Cc2ccc(NC(=O)CC3Oc4ccc(C)cc4NC3=O)cc2)CC1 (stereo not drawn)
inactive: growth inhibition [1] -3.29% | growth inhibition [2] 1.68% | viability increase [3] -0.91% | viability [4] 93% | viability [5] 101% | inhibition [6] 0.29% | RAM network inhibition [7] 2.33%

COc1ccc(C2C(C(=O)N3CCOCC3)CCC(=O)N2c2cc(OC)c(OC)c(OC)c2)cc1 (stereo not drawn)
inactive: growth inhibition [1] -10.2% | growth inhibition [2] -12.3% | viability increase [3] -0.09% | viability [4] 99.7% | viability [5] 102% | inhibition [6] 0.705% | RAM network inhibition [7] 1.3%

COC(=O)C(C)Sc1ccc2nnc(-c3cccc(F)c3)n2n1 (stereo not drawn)
inactive: growth inhibition [1] 8.96% | growth inhibition [2] 14.9% | viability increase [3] -3.98% | viability [4] 94.7% | viability [5] 87.4% | inhibition [6] 2.51% | RAM network inhibition [7] 0.15%
